ChEMBL document CHEMBL4261600 (Eur J Med Chem, 2018)
pIC50: −log10 of the molar value. Active and inactive are the calls of the source. The calls are words filed in the database; no cut-off is given here.

How the values were obtained:
MV4-11 [1] = experiment: Antiproliferative activity against human MV4-11 cells after 72 hrs by Celltiter-Glo assay; assay type: functional; conditions: MV4-11, 72 h
How it was run: (§1)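 Cells seeded at 3000/well in 96-well plates, exposed to serially diluted compound for 72 h at 37 °C, 5% CO2. Viability read by CellTiter-Glo luminescence and normalized to DMSO control. GI50 derived from curve fit, mean of three independent measurements. Culture media: DMEM/10% FBS for adherent lines; IMDM for MV4-11 and MEC-1/2; RPMI 1640 for suspension lines and CHL.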

CDK9/Cyclin K = CDK9/Cyclin K (Homo sapiens, UniProt P50750); experiment: Inhibition of CDK9/Cyclin K (unknown origin) using PDKtide as substrate incubated at 37 degreeC for 1 hr followed by incubation at room temperature for 5 mins by ADP-Glo reagent based luminescence assay; assay type: protein-complex assay
CDK9/Cyclin K, sequence (P50750 whole entry): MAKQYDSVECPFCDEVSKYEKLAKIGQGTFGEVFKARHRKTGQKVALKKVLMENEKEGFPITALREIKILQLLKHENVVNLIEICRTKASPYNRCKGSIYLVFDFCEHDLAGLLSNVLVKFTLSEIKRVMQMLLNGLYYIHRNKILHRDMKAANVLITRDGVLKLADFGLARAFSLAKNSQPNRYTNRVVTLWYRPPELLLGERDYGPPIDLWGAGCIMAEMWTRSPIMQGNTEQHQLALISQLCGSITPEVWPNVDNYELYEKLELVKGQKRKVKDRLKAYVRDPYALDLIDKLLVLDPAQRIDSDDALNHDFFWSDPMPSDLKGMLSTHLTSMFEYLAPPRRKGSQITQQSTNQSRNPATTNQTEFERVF
CDK9/Cyclin K, sequence (O75909 whole entry, further chain): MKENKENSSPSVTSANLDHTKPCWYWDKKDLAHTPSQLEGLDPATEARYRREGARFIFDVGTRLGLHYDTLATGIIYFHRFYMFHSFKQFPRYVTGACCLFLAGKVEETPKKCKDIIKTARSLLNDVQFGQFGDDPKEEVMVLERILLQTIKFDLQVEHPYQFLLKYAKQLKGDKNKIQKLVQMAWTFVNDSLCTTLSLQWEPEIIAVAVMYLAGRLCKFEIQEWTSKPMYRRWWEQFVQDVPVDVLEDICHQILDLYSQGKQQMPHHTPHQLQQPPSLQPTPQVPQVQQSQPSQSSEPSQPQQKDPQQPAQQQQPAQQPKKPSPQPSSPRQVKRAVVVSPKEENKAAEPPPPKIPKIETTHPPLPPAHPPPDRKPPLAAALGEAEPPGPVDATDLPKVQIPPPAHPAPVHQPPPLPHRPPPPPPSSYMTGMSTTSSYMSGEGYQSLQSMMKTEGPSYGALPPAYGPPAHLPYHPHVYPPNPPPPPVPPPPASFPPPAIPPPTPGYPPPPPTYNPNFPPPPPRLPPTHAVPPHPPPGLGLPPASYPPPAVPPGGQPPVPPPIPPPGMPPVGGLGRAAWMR

[2] = Antiproliferative activity against Chinese hamster CHL cells after 72 hrs by Celltiter-Glo assay; conditions: Cricetulus griseus
[3] = Antiproliferative activity against human MEC1 cells after 72 hrs by Celltiter-Glo assay; assay type: functional; conditions: MEC1, 72 h; how it was run: as §1
Homo sapiens [4] = organism: Homo sapiens; experiment: Induction of apoptosis in human MEC1 cells assessed as decrease in caspase-3 level after 24 hrs by immunoblotting analysis; assay type: functional, cell-based
U-937 = experiment: Antiproliferative activity against human U937 cells after 72 hrs by Celltiter-Glo assay; assay type: functional; conditions: U-937, 72 h; how it was run: as §1
HL-60 [5] = experiment: Antiproliferative activity against human HL60 cells after 72 hrs by Celltiter-Glo assay; assay type: functional; conditions: HL-60, 72 h; how it was run: as §1
HL-60 [6] = experiment: Induction of apoptosis in human HL60 cells assessed as decrease in c-MYC level at 0.01 uM after 24 hrs by immunoblotting analysis; assay type: functional, cell-based
[7] = Antiproliferative activity against CHO cells after 72 hrs by Celltiter-Glo assay; assay type: cell-based, Cricetulus griseus; conditions: chinese hamster; how it was run: as §1
SKM-1 = experiment: Antiproliferative activity against human SKM1 cells after 72 hrs by Celltiter-Glo assay; assay type: functional; conditions: SKM-1, 72 h; how it was run: as §1
MV4-11 [8] = experiment: Induction of apoptosis in human MV4-11 cells assessed as decrease in caspase-3 level after 24 hrs by immunoblotting analysis; assay type: functional, cell-based
HL-60 [9] = experiment: Induction of apoptosis in human HL60 cells assessed as decrease in caspase-3 level after 24 hrs by immunoblotting analysis; assay type: functional, cell-based
SK-N-BE(2)-M17 = experiment: Antiproliferative activity against human BE(2)-M17 cells after 72 hrs by Celltiter-Glo assay; assay type: functional; conditions: SK-N-BE(2)-M17, 72 h; how it was run: as §1
Homo sapiens [10] = organism: Homo sapiens; experiment: Induction of apoptosis in human MEC1 cells assessed as decrease in MCL-1 level at 0.01 uM after 24 hrs by immunoblotting analysis; assay type: functional, cell-based
GISTT1 = experiment: Antiproliferative activity against human GISTT1 cells after 72 hrs by Celltiter-Glo assay; assay type: functional; conditions: GISTT1, 72 h; how it was run: as §1
MOLM-14 = experiment: Antiproliferative activity against human MOLM14 cells after 72 hrs by Celltiter-Glo assay; assay type: functional; conditions: MOLM-14, 72 h; how it was run: as §1
Ramos = experiment: Antiproliferative activity against human Ramos cells after 72 hrs by Celltiter-Glo assay; assay type: functional; how it was run: as §1
A-375 = experiment: Antiproliferative activity against human A375 cells after 72 hrs by Celltiter-Glo assay; assay type: functional; conditions: A-375, 72 h; how it was run: as §1
COLO 205 = experiment: Antiproliferative activity against human COLO205 cells after 72 hrs by Celltiter-Glo assay; assay type: functional; conditions: COLO 205, 72 h; how it was run: as §1
MOLM-13 = experiment: Antiproliferative activity against human MOLM13 cells after 72 hrs by Celltiter-Glo assay; assay type: functional; conditions: MOLM-13, 72 h; how it was run: as §1
[11] = Antiproliferative activity against human MEC2 cells after 72 hrs by Celltiter-Glo assay; assay type: functional; conditions: MEC2, 72 h; how it was run: as §1
MV4-11 [12] = experiment: Induction of apoptosis in human MV4-11 cells assessed as decrease in MCL-1 level at 0.01 uM after 24 hrs by immunoblotting analysis; assay type: functional, cell-based
Homo sapiens [13] = organism: Homo sapiens; experiment: Induction of apoptosis in human MEC1 cells assessed as decrease in c-MYC level at 0.01 uM after 24 hrs by immunoblotting analysis; assay type: functional, cell-based
OCI-AML-3 = experiment: Antiproliferative activity against human OCI-AML3 cells after 72 hrs by Celltiter-Glo assay; assay type: functional; conditions: OCI-AML-3, 72 h; how it was run: as §1
A-431 = experiment: Antiproliferative activity against human A431 cells after 72 hrs by Celltiter-Glo assay; assay type: functional; conditions: A-431, 72 h; how it was run: as §1
MV4-11 [14] = experiment: Induction of apoptosis in human MV4-11 cells assessed as decrease in c-MYC level at 0.01 uM after 24 hrs by immunoblotting analysis; assay type: functional, cell-based
HL-60 [15] = experiment: Induction of apoptosis in human HL60 cells assessed as decrease in MCL-1 level at 0.01 uM after 24 hrs by immunoblotting analysis; assay type: functional, cell-based

COCC(=O)N[C@H]1CC[C@H](Nc2cc(-c3csc(NCC4CCOCC4)n3)c(Cl)cn2)CC1
GI50 (MV4-11 [1]): > 10000 nM
pIC50 (CDK9/Cyclin K): 5.72
GI50 [2]: > 10000 nM
GI50 [3]: > 10000 nM

CCc1cnn2c(NCc3ccc[n+]([O-])c3)cc(N3CCCC[C@H]3CCO)nc12 [DINACICLIB]
Activity (Homo sapiens [4]): Dose-dependent effect
GI50 (U-937): 10 nM
GI50 (HL-60 [5]): 8 nM
Activity (HL-60 [6]): Active
GI50 at 72 h [7]: 160 nM
GI50 (SKM-1): 11 nM
Activity (MV4-11 [8]): Dose-dependent effect
Activity (HL-60 [9]): Dose-dependent effect
GI50 (SK-N-BE(2)-M17): 21 nM
Activity (Homo sapiens [10]): Active
GI50 (GISTT1): 8.8 nM
GI50 (MOLM-14): 4.5 nM
GI50 (Ramos): 8.6 nM
GI50 (A-375): 11 nM
GI50 (COLO 205): 6.8 nM
GI50 (MOLM-13): 3.3 nM
GI50 [11]: 11 nM
Activity (MV4-11 [12]): Active
Activity (Homo sapiens [13]): Active
GI50 (OCI-AML-3): 13 nM
GI50 (A-431): 11 nM
GI50 [3]: 3.6 nM
Activity (MV4-11 [14]): Active
Activity (HL-60 [15]): Active

COCCN[C@H]1CC[C@H](Nc2cc(-c3csc(NCC4CCOC4)n3)c(Cl)cn2)CC1 (stereo partly drawn)
GI50 (MV4-11 [1]): 493 nM
pIC50 (CDK9/Cyclin K): 7.05
GI50 [2]: > 10000 nM
GI50 [3]: 883 nM

COC[C@H](C)N[C@H]1CC[C@H](Nc2cc(-c3csc(NCC4CCOCC4)n3)c(Cl)cn2)CC1
GI50 (MV4-11 [1]): 440 nM
pIC50 (CDK9/Cyclin K): < 5.00
GI50 [2]: 3600 nM
GI50 [3]: 1300 nM

COCCN[C@H]1CC[C@H](Nc2cc(-c3csc(NCC4CCOCC4)n3)ccn2)CC1
GI50 (MV4-11 [1]): 910 nM
pIC50 (CDK9/Cyclin K): 6.94
GI50 [2]: 1200 nM
GI50 [3]: 2500 nM

O=C(Nc1cc(-c2csc(NCC3CCOCC3)n2)c(Cl)cn1)c1ccc(F)cc1
GI50 (MV4-11 [1]): 550 nM
pIC50 (CDK9/Cyclin K): 5.64
GI50 [2]: 930 nM
GI50 [3]: 3600 nM

COCCN[C@H]1CC[C@H](Oc2cc(-c3csc(NCC4CCOCC4)n3)c(Cl)cn2)CC1
GI50 (MV4-11 [1]): 7700 nM
pIC50 (CDK9/Cyclin K): 5.78
GI50 [2]: > 10000 nM
GI50 [3]: > 10000 nM

COCCNc1cc(-c2csc(NCC3CCOCC3)n2)c(Cl)cn1
GI50 (MV4-11 [1]): > 10000 nM
pIC50 (CDK9/Cyclin K): 5.98
GI50 [2]: > 10000 nM
GI50 [3]: > 10000 nM

COCCN[C@H]1CC[C@H](Nc2cc(-c3csc(SCC4CCOCC4)n3)c(Cl)cn2)CC1
GI50 (MV4-11 [1]): 340 nM
pIC50 (CDK9/Cyclin K): 7.85
GI50 [2]: 5600 nM
GI50 [3]: 800 nM

COCCN[C@H]1CC[C@H](Nc2cc(-c3csc(NCC4CCCC4)n3)c(Cl)cn2)CC1
GI50 (MV4-11 [1]): 2160 nM
pIC50 (CDK9/Cyclin K): 7.10
GI50 [2]: > 10000 nM
GI50 [3]: 2940 nM

COCCN[C@H]1CC[C@H](Nc2cc(-c3csc(OCC4CCOCC4)n3)c(Cl)cn2)CC1
GI50 (MV4-11 [1]): 570 nM
pIC50 (CDK9/Cyclin K): 7.55
GI50 [2]: 3300 nM
GI50 [3]: 1400 nM

COCCN[C@H]1CC[C@H](Nc2cc(-c3csc(NCC(F)(F)F)n3)c(Cl)cn2)CC1
GI50 (MV4-11 [1]): 752 nM
pIC50 (CDK9/Cyclin K): 7.77
GI50 [2]: 877 nM
GI50 [3]: 1100 nM

COC[C@@H](C)N[C@H]1CC[C@H](Nc2cc(-c3csc(NCC4CCOCC4)n3)c(Cl)cn2)CC1
GI50 (MV4-11 [1]): 140 nM
pIC50 (CDK9/Cyclin K): 6.13
GI50 [2]: 1100 nM
GI50 [3]: 310 nM

CC(C)(C)OC(=O)Nc1nc(-c2cc(F)ncc2Cl)cs1
GI50 (MV4-11 [1]): > 10000 nM
pIC50 (CDK9/Cyclin K): < 5.00
GI50 [2]: > 10000 nM
GI50 [3]: > 10000 nM

COCCCN[C@H]1CC[C@H](Nc2cc(-c3csc(NCC4CCOCC4)n3)c(Cl)cn2)CC1
GI50 (MV4-11 [1]): 1090 nM
pIC50 (CDK9/Cyclin K): 7.92
GI50 [2]: 2030 nM
GI50 [3]: 2610 nM

COC[C@H](C)N[C@H]1CC[C@H](Nc2cc(-c3csc(NCC4(C#N)CCOCC4)n3)c(Cl)cn2)CC1
GI50 (MV4-11 [1]): 121 nM
pIC50 (CDK9/Cyclin K): 8.00
GI50 [2]: 1250 nM
GI50 [3]: 537 nM

COCCN[C@H]1CC[C@H](Nc2cc(-c3csc(NCC4C5CC6CC(C5)CC4C6)n3)c(Cl)cn2)CC1 (stereo partly drawn)
GI50 (MV4-11 [1]): 3460 nM
pIC50 (CDK9/Cyclin K): 7.03
GI50 [2]: 2040 nM
GI50 [3]: 6310 nM
